Data published in ChEMBL document CHEMBL1143706, “Design, synthesis, and biological evaluation of novel bifunctional C-terminal-modified peptides for delta/mu opioid receptor agonists and neurokinin-1 receptor antagonists” (J Med Chem, 2007).
Square brackets hold non-standard residues; d marks the D form. Peptide text beside a SMILES is read from it. * marks the point of attachment. OBzl(3,5-(CF3)2) = FC(F)(F)c1cc(CO*)cc(C(F)(F)F)c1

How the values were obtained:
[1] = target: Substance-P receptor (Cavia porcellus) (UniProt P30547); experiment: Antagonist activity at NK1 receptor in Hartley guinea pig isolated ileum assessed as inhibition of substance P-induced muscle contraction; assay type: functional, tissue-based
Sequence of Substance-P receptor (Cavia porcellus) (P30547 whole entry): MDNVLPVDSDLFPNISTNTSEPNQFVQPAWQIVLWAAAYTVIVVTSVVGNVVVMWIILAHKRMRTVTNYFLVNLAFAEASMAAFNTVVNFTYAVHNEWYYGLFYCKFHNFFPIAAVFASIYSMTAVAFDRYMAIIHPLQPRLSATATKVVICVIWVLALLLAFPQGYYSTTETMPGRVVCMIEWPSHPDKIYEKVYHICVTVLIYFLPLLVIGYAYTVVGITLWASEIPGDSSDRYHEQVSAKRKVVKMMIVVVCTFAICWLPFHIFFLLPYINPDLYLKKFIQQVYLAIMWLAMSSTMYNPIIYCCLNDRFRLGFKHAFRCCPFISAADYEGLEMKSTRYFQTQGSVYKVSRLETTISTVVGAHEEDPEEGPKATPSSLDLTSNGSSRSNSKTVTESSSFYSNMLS
Method in brief: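 Guinea pig ileum LMMP (male Hartley), 1 g tension, in oxygenated Krebs at 37 °C, with 1 μM naloxone present. Substance P dose–response curves were run with and without peptide. Responses were expressed as % of the maximal peak of the control substance P curve, and Ke was derived from these curves.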

[2] = Ratio of EC50 for rat mu opioid receptor to EC50 for human delta opioid receptor by [35S]GTPgammaS binding assay; assay type: functional
Method in brief: (§1)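 Membranes (10 μg) from transfected cells stably expressing hDOR or rMOR, in 1 mL of 50 mM HEPES pH 7.4 with 1 mM EDTA, 5 mM MgCl2, 30 μM GDP, 1 mM DTT, 100 mM NaCl, 0.1 mM PMSF, 0.1% BSA and 0.1 nM [35S]GTPγS. Peptide added at various concentrations in duplicate, 90 min at 30 °C, then filtration. Nonspecific binding defined with 10 μM GTPγS. Stimulation taken as % over basal; EC50 and Emax by nonlinear regression from two independent experiments.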

[3] = target: Mu-type opioid receptor (Rattus norvegicus) (UniProt P33535); experiment: Agonist activity at rat mu opioid receptor expressed in HN9.10 cells assessed by [35S]GTP-gamma-S binding assay relative to control; assay type: functional, cell-based; method in brief: as §1
Sequence of Mu-type opioid receptor (Rattus norvegicus) (P33535 whole entry): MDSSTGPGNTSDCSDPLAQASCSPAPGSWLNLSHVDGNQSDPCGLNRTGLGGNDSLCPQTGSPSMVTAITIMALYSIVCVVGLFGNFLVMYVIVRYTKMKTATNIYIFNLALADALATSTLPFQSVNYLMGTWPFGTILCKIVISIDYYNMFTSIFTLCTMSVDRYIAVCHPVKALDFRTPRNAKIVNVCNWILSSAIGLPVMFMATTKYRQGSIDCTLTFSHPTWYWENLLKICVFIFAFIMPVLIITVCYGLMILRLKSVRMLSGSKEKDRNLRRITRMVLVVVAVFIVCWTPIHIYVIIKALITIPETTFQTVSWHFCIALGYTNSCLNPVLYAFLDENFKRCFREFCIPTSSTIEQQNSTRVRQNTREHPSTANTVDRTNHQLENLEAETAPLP

[4] = target: T1, Delta-type opioid receptor (Homo sapiens, UniProt P41143); experiment: Agonist activity at human delta opioid receptor expressed in HN9.10 cells assessed by [35S]GTP-gamma-S binding assay; assay type: functional, cell-based; method in brief: as §1
T1 sequence (P41143 whole entry): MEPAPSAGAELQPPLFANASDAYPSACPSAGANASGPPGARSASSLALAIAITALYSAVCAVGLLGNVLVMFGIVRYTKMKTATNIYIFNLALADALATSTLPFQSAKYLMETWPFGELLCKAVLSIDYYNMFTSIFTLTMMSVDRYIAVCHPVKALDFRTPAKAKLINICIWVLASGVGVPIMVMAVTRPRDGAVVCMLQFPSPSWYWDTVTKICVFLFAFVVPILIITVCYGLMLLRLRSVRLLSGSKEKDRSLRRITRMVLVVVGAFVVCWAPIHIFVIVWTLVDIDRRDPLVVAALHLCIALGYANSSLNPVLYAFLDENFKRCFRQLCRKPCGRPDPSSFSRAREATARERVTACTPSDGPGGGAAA

[5] = Ratio of Ki for rat mu opioid receptor to Ki for human delta opioid receptor
Method in brief: (§2)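 Competition binding on crude membranes (50 μg) from cells stably expressing rMOR ([3H]DAMGO, 1.0 nM) or hDOR ([3H]DPDPE, 1.0 nM). Buffer was 50 mM Tris pH 7.4 with peptidase/protease inhibitors and 1 mg/mL BSA. Ten peptide concentrations were run in duplicate for 3 h at 25 °C, with 10 μM naloxone for nonspecific binding. Separation by filtration and scintillation counting; IC50 by nonlinear regression from two experiments; Ki by Cheng–Prusoff.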

[6] = target: T1, Delta-type opioid receptor; experiment: Agonist activity at human delta opioid receptor expressed in HN9.10 cells assessed by [35S]GTP-gamma-S binding assay relative to control; assay type: functional, cell-based; method in brief: as §1
[7] = Ratio of IC50 for mu opioid receptor in GPI assay to IC50 for delta opioid receptor in MVD assay; assay type: functional
Method in brief: (§3)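 Isolated tissues, electrically stimulated at supramaximal voltage: guinea pig (male Hartley) ileum LMMP (1 g tension, Krebs, 0.1 Hz, 0.4 ms) and male ICR mouse vas deferens (0.5 g, Mg-free Krebs, 0.1 Hz, 2.0 ms), both at 37 °C.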

Mu-type opioid receptor [8] = target: T2, Mu-type opioid receptor (Rattus norvegicus, UniProt P33535); experiment: Agonist activity at rat mu opioid receptor expressed in HN9.10 cells assessed by [35S]GTP-gamma-S binding assay; assay type: functional, cell-based; method in brief: as §1
T2 sequence (P33535 whole entry): as the sequence (P33535 whole entry) above

[9] = target: Mu-type opioid receptor (Cavia porcellus) (UniProt P97266); experiment: Agonist activity at mu opioid receptor in Hartley guinea pig isolated ileum assessed as muscle contraction at 1 uM relative to KCl; assay type: functional, tissue-based
Sequence of Mu-type opioid receptor (Cavia porcellus) (P97266 whole entry): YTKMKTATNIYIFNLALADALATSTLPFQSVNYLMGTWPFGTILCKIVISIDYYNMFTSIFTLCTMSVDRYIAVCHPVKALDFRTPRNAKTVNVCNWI
Method in brief: (§4)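 Guinea pig ileum LMMP (male Hartley) in oxygenated Krebs at 37 °C, 1 g tension, exposed to peptide at the tested antagonist concentration. Any contraction was expressed relative to the initial KCl-induced contraction of the same tissue. Testing stopped at […].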

[10] = target: Substance-P receptor (Cavia porcellus) (UniProt P30547); experiment: Agonist activity at NK1 receptor in Hartley guinea pig isolated ileum assessed as muscle contraction relative to KCl; assay type: functional, tissue-based; set-up: concentration or dose not given beside the values; method in brief: as §4
Mu-type opioid receptor [11] = target: Mu-type opioid receptor (Cavia porcellus, UniProt P97266); experiment: Agonist activity at mu opioid receptor in Hartley guinea pig ileum assessed as inhibition of electrically-stimulated muscle contraction; assay type: functional, tissue-based; method in brief: as §3
Sequence of Mu-type opioid receptor (Cavia porcellus, UniProt P97266) (P97266 whole entry): as above

Mu-type opioid receptor [12] = target: T2, Mu-type opioid receptor; experiment: Displacement of [3H]DAMGO from rat mu opioid receptor expressed in HN9.10 cells; assay type: cell-based; method in brief: as §2
[13] = target: T1, Delta-type opioid receptor; experiment: Displacement of [3H]DPDPE from human delta opioid receptor expressed in HN9.10 cells; assay type: cell-based

SMILES: CC(C)C[C@H](NC(=O)[C@@H]1CCCN1C(=O)[C@@H](Cc1ccccc1)NC(=O)[C@H](Cc1ccccc1)NC(=O)CNC(=O)[C@@H](C)NC(=O)[C@@H](N)Cc1ccc(O)cc1)C(=O)N[C@@H](Cc1c[nH]c2ccccc12)C(=O)OCc1cc(C(F)(F)F)cc(C(F)(F)F)c1
- Ke [1]: 70 nM
- Ratio EC50 [2]: 20
- Emax [3]: 24%
- EC50 [4]: 17 nM
- Ratio Ki [5]: 4.1
- Emax [6]: 23%
- Ratio IC50 [7]: > 2.4
- EC50 (Mu-type opioid receptor [8]): 350 nM
- Activity [9]: 9%
- Activity [10]: 0%

SMILES: CC(C)C[C@H](NC(=O)[C@@H]1CCCN1C(=O)[C@H](CC[S+](C)[O-])NC(=O)[C@H](Cc1ccccc1)NC(=O)CNC(=O)[C@@H](C)NC(=O)[C@@H](N)Cc1ccc(O)cc1)C(=O)N[C@@H](Cc1c[nH]c2ccccc12)C(=O)OCc1cc(C(F)(F)F)cc(C(F)(F)F)c1 (some centres undefined)
- Ke [1]: 7.8 nM
- IC50 (Mu-type opioid receptor [11]): 150 nM
- Emax [6]: 52%

SMILES: CC(C)C[C@H](NC(=O)[C@@H]1CCCN1C(=O)CNC(=O)[C@H](Cc1ccccc1)NC(=O)CNC(=O)[C@@H](C)NC(=O)[C@@H](N)Cc1ccc(O)cc1)C(=O)N[C@@H](Cc1c[nH]c2ccccc12)C(=O)OCc1cc(C(F)(F)F)cc(C(F)(F)F)c1 (H-Y[dA]GFGPLW-{OBzl(3,5-(CF3)2)})
- Ke [1]: 5.4 nM
- IC50 (Mu-type opioid receptor [11]): 380 nM
- Emax [3]: 36%
- EC50 [4]: 50 nM
- Emax [6]: 34%
- EC50 (Mu-type opioid receptor [8]): 42 nM
- Activity [10]: 0%

SMILES: CC(C)C[C@@H](NC(=O)[C@H](Cc1ccccc1)NC(=O)CNC(=O)[C@@H](C)NC(=O)[C@@H](N)Cc1ccc(O)cc1)C(=O)O [DADLE]
- IC50 (Mu-type opioid receptor [11]): 24 nM

SMILES: CCCC[C@@H](C(=O)N1CCC[C@H]1C(=O)N[C@@H](CC(C)C)C(=O)N[C@@H](Cc1c[nH]c2ccccc12)C(=O)OCc1cc(C(F)(F)F)cc(C(F)(F)F)c1)N(C)C(=O)[C@H](Cc1ccccc1)NC(=O)CNC(=O)[C@@H](C)NC(=O)[C@@H](N)Cc1ccc(O)cc1
- Ke [1]: 4.6 nM
- EC50 [4]: 360 nM
- Emax [6]: 290%
- Activity [9]: 12%
- Activity [10]: 2%

SMILES: CC(=O)N[C@@H](Cc1c[nH]c2ccccc12)C(=O)OCc1cc(C(F)(F)F)cc(C(F)(F)F)c1
- Ke [1]: 250 nM

SMILES: CSCC[C@H](NC(=O)[C@H](Cc1ccccc1)NC(=O)CNC(=O)[C@@H](C)NC(=O)[C@@H](N)Cc1ccc(O)cc1)C(=O)N1CCC[C@H]1C(=O)N[C@@H](CC(C)C)C(=O)N[C@@H](Cc1c[nH]c2ccccc12)C(=O)OCc1cc(C(F)(F)F)cc(C(F)(F)F)c1
- Ke [1]: 25 nM
- IC50 (Mu-type opioid receptor [11]): 360 nM
- Emax [3]: 42%
- EC50 [4]: 2.9 nM
- Emax [6]: 45%
- Activity [10]: 0%

SMILES: CCCC[C@H](NC(=O)[C@H](Cc1ccccc1)NC(=O)CNC(=O)[C@@H](C)NC(=O)[C@@H](N)Cc1ccc(O)cc1)C(=O)N1CCC[C@H]1C(=O)N[C@@H](CC(C)C)C(=O)N[C@@H](Cc1c[nH]c2ccccc12)C(=O)OCc1cc(C(F)(F)F)cc(C(F)(F)F)c1
- Ke [1]: 7.9 nM
- IC50 (Mu-type opioid receptor [11]): 370 nM
- EC50 [4]: 4 nM
- Emax [6]: 130%
- Activity [10]: 0%

SMILES: CC(C)C[C@H](NC(=O)[C@@H]1CCCN1C(=O)[C@H](CC(C)C)NC(=O)[C@H](Cc1ccccc1)NC(=O)CNC(=O)[C@@H](C)NC(=O)[C@@H](N)Cc1ccc(O)cc1)C(=O)N[C@@H](Cc1c[nH]c2ccccc12)C(=O)OCc1cc(C(F)(F)F)cc(C(F)(F)F)c1
- Ke [1]: 19 nM
- Ratio EC50 [2]: 3.4
- IC50 (Mu-type opioid receptor [11]): 340 nM
- Emax [3]: 45%
- Ratio Ki [5]: 4.7
- Emax [6]: 43%
- Ratio IC50 [7]: 3.4
- EC50 (Mu-type opioid receptor [8]): 33 nM
- Activity [10]: 0%
- Ki (Mu-type opioid receptor [12]): 23 nM

SMILES: CC(C)C[C@H](NC(=O)[C@@H]1CCCN1C(=O)[C@H](Cc1ccccc1)NC(=O)[C@H](Cc1ccccc1)NC(=O)CNC(=O)[C@@H](C)NC(=O)[C@@H](N)Cc1ccc(O)cc1)C(=O)N[C@@H](Cc1c[nH]c2ccccc12)C(=O)OCc1cc(C(F)(F)F)cc(C(F)(F)F)c1
- Ki [13]: 15 nM
- Ke [1]: 14 nM
- Ratio EC50 [2]: 2.8
- Emax [3]: 36%
- EC50 [4]: 21 nM
- Ratio Ki [5]: 1.9
- Emax [6]: 39%
- Ratio IC50 [7]: > 1
- EC50 (Mu-type opioid receptor [8]): 59 nM
- Activity [9]: 7%
- Activity [10]: 0%
